In PubChem BioAssay AID720543 (The Scripps Research Institute Molecular Screening Center, 2013):
About 2,000 (0.54%) of roughly 370,000 compounds were called active. For the sample, actives were picked, then their nearest neighbours and some compounds at random. A number with no mark means an inactive call.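 Rule for the calls: active = inhibition exceeding the mean over every tested compound plus 3 SD (cut at about 30% in these data); inactive = the rest.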

Target: (Lyso)-N-acylphosphatidylethanolamine lipase (Mus musculus) (UniProt Q8VD66)
Experiment: ABHD4 inhibitors, primary screen, biochemical, fluorescence polarization, mouse (AID 720543);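 note: 0% = plate median of compound wells and 100% = S159A mutant with DMSO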
Settings: purified mABHD4, FP-Rh probe fluorescence polarization; at 8.92 µM; active compounds read high
Method in brief: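 Assay system: Wild-type mouse ABHD4 protein | Medium: HEPES pH 7.0 buffer, 150 mM NaCl, 0.01% Pluronic F-127 | Incubation: Enzyme–compound pre-incubation 45 min, then probe 60 min, both 25 °C | Technique: Fluorescence polarization with parallel and perpendicular emission, 525/598 nm | Evaluation: % inhibition of FP-Rh probe binding versus controls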

Sequence of (Lyso)-N-acylphosphatidylethanolamine lipase (Mus musculus) (Q8VD66 whole entry, looked up): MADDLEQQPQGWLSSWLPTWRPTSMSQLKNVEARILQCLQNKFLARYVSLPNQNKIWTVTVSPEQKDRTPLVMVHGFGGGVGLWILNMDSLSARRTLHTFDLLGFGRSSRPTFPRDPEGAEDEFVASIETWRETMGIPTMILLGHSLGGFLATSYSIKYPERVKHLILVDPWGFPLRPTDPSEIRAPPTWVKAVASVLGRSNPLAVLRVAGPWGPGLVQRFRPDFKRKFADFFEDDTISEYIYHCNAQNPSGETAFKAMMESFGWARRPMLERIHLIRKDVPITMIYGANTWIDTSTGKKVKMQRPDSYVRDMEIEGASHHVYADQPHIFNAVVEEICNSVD

Which inhibition does the source give for CCOc1ccc(S(=O)(=O)NCCC(=O)NCC(C)(C)N2CCOCC2)cc1 here?
The inhibition was 4.91%.

Cc1cc2ccccc2n1CCNC(=O)COc1ccc2ccccc2c1 was tested. Which inhibition did it give?
Its inhibition is 40.9% (active).

With COc1ccc(/C=C/c2nnc(NC(=O)C(C)C)s2)cc1 as the compound, how does the inhibition read?
The inhibition was -1.43%.

Which inhibition does the source give for CC(=O)Oc1ccc(N(C(C)=O)S(=O)(=O)c2ccc3ccccc3c2)cc1Br here?
Its inhibition is 32.3% (active).

Cc1noc(C)c1C(=O)N(CC(=O)NC1CCCC1)Cc1ccccc1F was tested. Which inhibition did it give?
Its inhibition is 8.87%.

How did the inhibition turn out when COc1cc(NC(=S)NNC(=O)CC(C)C)c(OC)cc1Cl was run?
The inhibition was 1.23%.

How did the inhibition turn out when O=C1NC(Nc2nc3ccccc3s2)(C(F)(F)F)C(=O)N1C1CCCCC1 (stereo not given) was run?
The inhibition was -23%.

For CC1CCN(c2ccc(S(=O)(=O)Nc3cc(C(=O)O)cc(C(=O)O)c3)cc2[N+](=O)[O-])CC1, which inhibition is on record?
The inhibition was -0.48%.

For O=S(=O)([N-]c1nc2ccccc2nc1-[n+]1ccc(Cc2ccccc2)cc1)c1ccc(Br)s1, which inhibition is on record?
The inhibition was 7.29%.

CCCC(=O)N1c2ccc(-c3csc(N)n3)cc2CC1C (stereo not given) was tested. Which inhibition did it give?
Its inhibition is 6.5%.

Which inhibition does the source give for Nc1[nH]c(C(=O)c2ccc(Br)cc2)c(-c2ccc3c(c2)OCO3)c1C(=O)NCCc1c[nH]c2ccccc12 here?
The inhibition was 48.9% (active).

With CCC(C)Cn1c(O)cc2nn(-c3nc4ccccc4s3)c(=O)c-2c1C (stereo not given) as the compound, how does the inhibition read?
Its inhibition is 44.6% (active).

How did the inhibition turn out when N#Cc1ccc(OC[C@@H](O)CN2CCC(C(O)(c3ccccc3)c3ccccc3)CC2)c(F)c1 was run?
Its inhibition is 3.13%.

Which inhibition does the source give for CCCOc1cccc(C(=O)Nc2nnn(CCC)n2)c1 here?
Its inhibition is 7.16%.

For CCCCN1C(=O)/C(=C2/C=CC=CN2C)SC1=S, which inhibition is on record?
Its inhibition is 4.21%.

How did the inhibition turn out when O=C(C(=O)N1CCC(CNC(=O)c2cccnc2Cl)CC1)c1cccs1 was run?
Its inhibition is 2.01%.

How did the inhibition turn out when CNc1[nH]ncc1[N+](=O)[O-] was run?
The inhibition was 7.62%.

With Cc1coc2c(O)cc3c(c12)OC1(N2CCCCC2)C(=O)NCCCC31 (stereo not given) as the compound, how does the inhibition read?
The inhibition was 35.3% (active).

With OCCNCCOc1ccc(Cl)c(Cl)c1 as the compound, how does the inhibition read?
Its inhibition is 3.5%.

Which inhibition does the source give for CC(C)C(=O)N1c2ccccc2NC2=C(C(=O)CCC2)C1c1ccc(N(C)C)cc1 (stereo not given) here?
Its inhibition is 7.43%.

Cc1nn(C)cc1N1C(=O)c2cccc3c(N)ccc(c23)C1=O was tested. Which inhibition did it give?
The inhibition was 35.3% (active).

With COc1cccc(CSc2nnc(-c3cccnc3)n2Cc2ccccc2)c1 as the compound, how does the inhibition read?
Its inhibition is 0.82%.

For COc1ccc(C)cc1NC(=S)Nc1ccccc1SC, which inhibition is on record?
Its inhibition is -1.16%.

Which inhibition does the source give for COC(=O)C[C@@H]1CC[C@H]2[C@@H](COc3ccc(NS(=O)(=O)CC(F)(F)F)cc3C(=O)N2C)O1 here?
The inhibition was 10.4%.

With CC(=O)C1=C(C)NC(=O)NC1c1cc(Br)ccc1OCC#N (stereo not given) as the compound, how does the inhibition read?
The inhibition was 4.75%.
